# Laboratory results from ChEMBL document CHEMBL1137710, “Synthesis and in vitro antitumor activity of new quinoxaline derivatives” (2009).
# Assays:
# Format in all cases: functional
# NCI-H460 [1] = experiment: Anticancer activity against human NCI-H460 cells assessed as cell growth at 100 uM after 48 hrs by sulforhodamine B assay; details: NCI-H460, 48 h, read-out: Activity
# MCF7 [2] = experiment: Anticancer activity against human MCF7 cells assessed as cell growth at 100 uM after 48 hrs by sulforhodamine B assay; details: MCF7, 48 h, read-out: Activity
# SF-268 [3] = experiment: Anticancer activity against human SF268 cells assessed as cell growth at 100 uM after 48 hrs by sulforhodamine B assay; details: SF-268, 48 h, read-out: Activity
# [4] = Growth inhibition of human […] cells after 48 hrs by sulforhodamine B assay
# Procedure, shortened: (§1)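 NCI 60-human-tumor-cell-line panel, with compounds tested over a 5-log dose range. Values are taken from dose-response curves as log10 molar concentrations: GI50 is 50% net growth inhibition, TGI is total growth inhibition, and LC50 is 50% net cell death.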
# A549 = experiment: Growth inhibition of human A549 cells after 48 hrs by sulforhodamine B assay; details: A549, 48 h; procedure, shortened: as §1
# NCI-H23 = experiment: Growth inhibition of human NCI-H23 cells after 48 hrs by sulforhodamine B assay; details: NCI-H23, 48 h; procedure, shortened: as §1
# NCI-H460 [5] = experiment: Growth inhibition of human NCI-H460 cells after 48 hrs by sulforhodamine B assay; details: NCI-H460, 48 h; procedure, shortened: as §1
# COLO 205 = experiment: Growth inhibition of human COLO205 cells after 48 hrs by sulforhodamine B assay; details: COLO 205, 48 h; procedure, shortened: as §1
# HCT-116 = experiment: Growth inhibition of human HCT116 cells after 48 hrs by sulforhodamine B assay; details: HCT-116, 48 h; procedure, shortened: as §1
# SW-620 = experiment: Growth inhibition of human SW620 cells after 48 hrs by sulforhodamine B assay; details: SW-620, 48 h
# Procedure, shortened: (§2)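 Run in the NCI 60-human-tumour-cell-line panel, tested over a 5-log dose range. Dose–response curves gave three values per cell line, each as a log10 molar concentration: GI50 (50% inhibition of net cell growth), TGI (total inhibition of net growth) and LC50 (50% net cell death). The mean graph midpoint is the arithmetic mean over all lines, with insensitive lines entered at the highest concentration tested.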
# SF-268 [6] = experiment: Growth inhibition of human SF268 cells after 48 hrs by sulforhodamine B assay; details: SF-268, 48 h; procedure, shortened: as §1
# SF-295 = experiment: Growth inhibition of human SF295 cells after 48 hrs by sulforhodamine B assay; details: SF-295, 48 h; procedure, shortened: as §1
# SNB-19 = experiment: Growth inhibition of human SNB19 cells after 48 hrs by sulforhodamine B assay; details: SNB-19, 48 h; procedure, shortened: as §2
# U-251 = experiment: Growth inhibition of human U251 cells after 48 hrs by sulforhodamine B assay; details: U-251, 48 h; procedure, shortened: as §2
# M14 = experiment: Growth inhibition of human M14 cells after 48 hrs by sulforhodamine B assay; details: M14, 48 h; procedure, shortened: as §1
# SK-MEL-28 = experiment: Growth inhibition of human SK-MEL-28 cells after 48 hrs by sulforhodamine B assay; details: SK-MEL-28, 48 h; procedure, shortened: as §1
# SK-MEL-5 = experiment: Growth inhibition of human SK-MEL-5 cells after 48 hrs by sulforhodamine B assay; details: SK-MEL-5, 48 h; procedure, shortened: as §1
# UACC-257 = experiment: Growth inhibition of human UACC257 cells after 48 hrs by sulforhodamine B assay; details: UACC-257, 48 h; procedure, shortened: as §2
# UACC-62 = experiment: Growth inhibition of human UACC62 cells after 48 hrs by sulforhodamine B assay; details: UACC-62, 48 h; procedure, shortened: as §2
# IGROV-1 = experiment: Growth inhibition of human IGROV1 cells after 48 hrs by sulforhodamine B assay; details: IGROV-1, 48 h; procedure, shortened: as §1
# OVCAR-4 = experiment: Growth inhibition of human OVCAR4 cells after 48 hrs by sulforhodamine B assay; details: OVCAR-4, 48 h; procedure, shortened: as §1
# OVCAR-8 = experiment: Growth inhibition of human OVCAR8 cells after 48 hrs by sulforhodamine B assay; details: OVCAR-8, 48 h; procedure, shortened: as §1
# SK-OV-3 = experiment: Growth inhibition of human SKOV3 cells after 48 hrs by sulforhodamine B assay; details: SK-OV-3, 48 h; procedure, shortened: as §1
# RXF 393 = experiment: Growth inhibition of human RXF393 cells after 48 hrs by sulforhodamine B assay; details: RXF 393, 48 h; procedure, shortened: as §1
# TK-10 = experiment: Growth inhibition of human TK10 cells after 48 hrs by sulforhodamine B assay; details: TK-10, 48 h; procedure, shortened: as §2
# PC-3 = experiment: Growth inhibition of human PC3 cells after 48 hrs by sulforhodamine B assay; details: PC-3, 48 h; procedure, shortened: as §1
# DU-145 = experiment: Growth inhibition of human DU145 cells after 48 hrs by sulforhodamine B assay; details: DU-145, 48 h; procedure, shortened: as §1
# MDA-MB-231 = experiment: Growth inhibition of human MDA-MB-231 cells after 48 hrs by sulforhodamine B assay; details: MDA-MB-231, 48 h; procedure, shortened: as §1
# MDA-MB-435 = experiment: Growth inhibition of human MDA-MB-435 cells after 48 hrs by sulforhodamine B assay; details: MDA-MB-435, 48 h; procedure, shortened: as §1
# MCF7 [7] = experiment: Growth inhibition of human MCF7 cells after 48 hrs by sulforhodamine B assay; details: MCF7, 48 h; procedure, shortened: as §1
# [8] = read-out: pLC50 (the source's name) (converted)
smiles,measurement,setting,value
COc1cc(OC)cc(Oc2nc3cc(N)cc(N)c3nc2-c2ccccc2)c1,growth at 100 µM,NCI-H460 [1],2%
same,growth at 100 µM,MCF7 [2],0%
same,growth at 100 µM,SF-268 [3],1%
same,GI50,[4],2.88 µM
same,TGI,[4]; read-out: pTGI (converted),8.51 µM
same,GI50,A549,2.88 µM
same,TGI,A549; read-out: pTGI (converted),13.2 µM
same,GI50,NCI-H23,1.7 µM
same,TGI,NCI-H23; read-out: pTGI (converted),12.6 µM
same,GI50,NCI-H460 [5],2.95 µM
same,TGI,NCI-H460 [5]; read-out: pTGI (converted),12.6 µM
same,GI50,COLO 205,10.7 µM
same,TGI,COLO 205; read-out: pTGI (converted),22.4 µM
same,GI50,HCT-116,2.34 µM
same,TGI,HCT-116; read-out: pTGI (converted),10 µM
same,GI50,SW-620,2.24 µM
same,CC50,SW-620; [8],31.6 µM
same,TGI,SW-620; read-out: pTGI (converted),10.2 µM
same,GI50,SF-268 [6],1.74 µM
same,TGI,SF-268 [6]; read-out: pTGI (converted),7.08 µM
same,GI50,SF-295,2.19 µM
same,TGI,SF-295; read-out: pTGI (converted),8.51 µM
same,GI50,SNB-19,2.51 µM
same,TGI,SNB-19; read-out: pTGI (converted),12.6 µM
same,GI50,U-251,2.63 µM
same,TGI,U-251; read-out: pTGI (converted),10.7 µM
same,GI50,M14,1.58 µM
same,CC50,M14; [8],28.8 µM
same,TGI,M14; read-out: pTGI (converted),7.76 µM
same,GI50,SK-MEL-28,3.16 µM
same,CC50,SK-MEL-28; [8],38.9 µM
same,TGI,SK-MEL-28; read-out: pTGI (converted),15.5 µM
same,GI50,SK-MEL-5,1.91 µM
same,CC50,SK-MEL-5; [8],24.5 µM
same,TGI,SK-MEL-5; read-out: pTGI (converted),6.46 µM
same,GI50,UACC-257,2.19 µM
same,CC50,UACC-257; [8],37.2 µM
same,TGI,UACC-257; read-out: pTGI (converted),12.3 µM
same,GI50,UACC-62,4.07 µM
same,CC50,UACC-62; [8],47.9 µM
same,TGI,UACC-62; read-out: pTGI (converted),18.2 µM
same,GI50,IGROV-1,2.63 µM
same,CC50,IGROV-1; [8],38 µM
same,TGI,IGROV-1; read-out: pTGI (converted),12.3 µM
same,GI50,OVCAR-4,2.88 µM
same,CC50,OVCAR-4; [8],58.9 µM
same,TGI,OVCAR-4; read-out: pTGI (converted),16.2 µM
same,GI50,OVCAR-8,2.88 µM
same,CC50,OVCAR-8; [8],50.1 µM
same,TGI,OVCAR-8; read-out: pTGI (converted),16.2 µM
same,GI50,SK-OV-3,3.47 µM
same,CC50,SK-OV-3; [8],69.2 µM
same,TGI,SK-OV-3; read-out: pTGI (converted),16.2 µM
same,GI50,RXF 393,5.37 µM
same,CC50,RXF 393; [8],44.7 µM
same,TGI,RXF 393; read-out: pTGI (converted),18.2 µM
same,GI50,TK-10,28.2 µM
same,CC50,TK-10; [8],> 100 µM
same,TGI,TK-10; read-out: pTGI (converted),57.5 µM
same,GI50,PC-3,10.2 µM
same,CC50,PC-3; [8],72.4 µM
same,TGI,PC-3; read-out: pTGI (converted),27.5 µM
same,GI50,DU-145,21.9 µM
same,CC50,DU-145; [8],> 100 µM
same,TGI,DU-145; read-out: pTGI (converted),57.5 µM
same,GI50,MDA-MB-231,3.98 µM
same,CC50,MDA-MB-231; [8],87.1 µM
same,TGI,MDA-MB-231; read-out: pTGI (converted),21.9 µM
same,GI50,MDA-MB-435,0.389 µM
same,CC50,MDA-MB-435; [8],5.01 µM
same,TGI,MDA-MB-435; read-out: pTGI (converted),1.82 µM
same,GI50,MCF7 [7],1.7 µM
same,CC50,MCF7 [7]; [8],14.5 µM
same,TGI,MCF7 [7]; read-out: pTGI (converted),4.57 µM
